{"source": "ChEMBL document CHEMBL5154772", "about": "“Biological Investigation of a Water-Soluble Isoginkgetin-Phosphate Analogue, Targeting the Spliceosome with In Vivo Antitumor Activity” (J Med Chem, 2022)", "key": {"[1]": {"assay": "Toxicity in C57BL/6 mouse assessed as change in liver weight at 50 mg/kg, ip administered as single dose and measured after 15 days (reference value: 1.2 to 1.3 g)", "assay_type": "organism-based", "settings": "in vivo, 360 h, time 15 day", "method_in_brief": "(§1)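 Female C57BL/6 mice given one IP injection of 100 µL, at 50, 100, 250 or 500 mg/kg in sterile PBS, two mice per dose; PBS-injected controls. Behaviour checked right after and at 30 min. Body weight recorded every 2–3 days for 15 days, then liver, spleen and kidneys weighed.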"}, "[2]": {"assay": "Metabolic stability in mouse liver microsomes assessed as intrinsic clearance incubated for 45 mins by HPLC-MS/MS analysis", "assay_type": "ADME, Microsome", "settings": "read-out: CLH", "method_in_brief": "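Incubation with mouse or human liver microsomes for 45 min, with or without NADPH. Remaining parent compound was quantified over time by HPLC-MS/MS and expressed as % remaining; intrinsic clearance is given in μL/min/mg protein.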"}, "[3]": {"assay": "Plasma protein binding in human at 2 uM by rapid equilibrium dialysis based LC-MS/MS analysis", "assay_type": "ADME, cell-free", "settings": "read-out: PPB (converted)", "method_in_brief": "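Binding was measured at 2 μM in triplicate by rapid equilibrium dialysis (8K MWCO). Quantification was by UPLC-MS/MS on a phenyl column in positive ESI MRM mode (m/z 727>567), with an ammonium formate pH 5 / 1,5-DMHA mobile phase at 50 °C. Both unbound fraction (fu) and % bound are reported.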"}, "[4]": {"target": "Beta-1 adrenergic receptor (Homo sapiens) (UniProt P08588)", "sequence (P08588 whole entry, looked up)": "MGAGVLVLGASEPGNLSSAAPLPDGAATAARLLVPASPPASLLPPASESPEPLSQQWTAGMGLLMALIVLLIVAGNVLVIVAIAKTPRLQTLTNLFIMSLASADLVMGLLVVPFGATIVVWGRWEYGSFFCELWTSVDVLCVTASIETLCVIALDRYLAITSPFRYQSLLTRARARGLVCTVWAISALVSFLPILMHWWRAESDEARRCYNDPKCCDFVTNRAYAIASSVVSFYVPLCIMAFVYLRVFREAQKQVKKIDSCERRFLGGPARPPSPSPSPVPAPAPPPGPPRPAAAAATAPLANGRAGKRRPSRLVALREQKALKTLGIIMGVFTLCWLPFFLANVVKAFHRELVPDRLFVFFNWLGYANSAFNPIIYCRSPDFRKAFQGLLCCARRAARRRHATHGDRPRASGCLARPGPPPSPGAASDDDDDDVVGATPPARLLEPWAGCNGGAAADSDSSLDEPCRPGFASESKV", "assay": "Antagonist activity at ADRB1 (unknown origin) at 10 uM", "assay_type": "functional", "design": "scale not given: the % may be the effect or the level left", "method_in_brief": "(§2)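 Single-concentration safety screen at 10 μM across a 47-target panel. GPCRs were run in antagonist mode and enzymes in inhibitor mode.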"}, "[5]": {"target": "3',5'-cyclic-AMP phosphodiesterase 4D (Homo sapiens) (UniProt Q08499)", "sequence (Q08499 whole entry)": "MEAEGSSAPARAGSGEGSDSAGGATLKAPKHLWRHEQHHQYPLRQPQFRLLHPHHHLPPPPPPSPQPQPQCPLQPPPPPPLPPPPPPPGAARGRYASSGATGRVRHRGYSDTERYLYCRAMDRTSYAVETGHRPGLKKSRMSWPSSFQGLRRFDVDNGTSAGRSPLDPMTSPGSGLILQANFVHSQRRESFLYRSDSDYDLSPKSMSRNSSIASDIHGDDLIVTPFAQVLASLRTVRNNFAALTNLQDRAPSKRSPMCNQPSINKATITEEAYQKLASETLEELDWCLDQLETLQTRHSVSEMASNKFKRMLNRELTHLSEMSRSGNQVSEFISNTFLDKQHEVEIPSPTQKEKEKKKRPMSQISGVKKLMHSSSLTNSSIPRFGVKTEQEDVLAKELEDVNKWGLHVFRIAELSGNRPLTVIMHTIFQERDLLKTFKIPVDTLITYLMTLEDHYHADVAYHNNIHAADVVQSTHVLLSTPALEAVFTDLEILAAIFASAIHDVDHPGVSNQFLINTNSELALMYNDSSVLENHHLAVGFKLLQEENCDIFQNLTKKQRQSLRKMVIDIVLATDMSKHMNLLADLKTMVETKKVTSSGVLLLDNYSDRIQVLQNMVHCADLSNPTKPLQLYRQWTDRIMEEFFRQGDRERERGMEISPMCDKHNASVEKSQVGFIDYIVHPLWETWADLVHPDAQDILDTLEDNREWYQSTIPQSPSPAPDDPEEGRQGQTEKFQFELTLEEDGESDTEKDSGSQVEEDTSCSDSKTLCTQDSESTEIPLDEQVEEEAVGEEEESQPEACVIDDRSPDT", "assay": "Inhibition of PDE4D2 (unknown origin) at 10 uM", "method_in_brief": "as §2"}, "[6]": {"assay": "Cmax in C57BL/6J mouse at 0.711 mg/kg, iv administered as single dose measured up to 24 hrs", "assay_type": "ADME, organism-based", "design": "time < 24 hrs, dose 0.711 mg/kg, route iv", "settings": "in vivo", "method_in_brief": "(§3)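 Single intravenous dose. Mice were male C57BL/6J, 12 per route; tail-vein blood was collected under sodium heparin, with 3 mice sampled at each pair of times (0.083/2, 0.25/4, 0.5/8, 1/24 h). Dogs were male beagles (n=3); jugular blood was collected under K2 EDTA predose and at 0.083, 0.25, 0.5, 1, 2, 4, 6, 8 and 24 h. Plasma was prepared from the samples.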"}, "[7]": {"assay": "Total clearance in C57BL/6J mouse at 9.103 mg/kg, ip administered as single dose measured up to 24 hrs", "assay_type": "ADME, organism-based", "settings": "in vivo", "method_in_brief": "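Male C57BL/6J mice, single IP dose. Tail-vein blood into sodium heparin for plasma. Twelve mice per route, three per pair of time points: 0.083 and 2 h, 0.25 and 4 h, 0.5 and 8 h, 1 and 24 h. Parameters derived from plasma concentration–time data.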"}, "[8]": {"assay": "Total clearance in C57BL/6J mouse at 0.711 mg/kg, iv administered as single dose measured up to 24 hrs", "assay_type": "ADME, organism-based", "settings": "in vivo", "method_in_brief": "as §3"}, "[9]": {"assay": "Toxicity in C57BL/6 mouse assessed as change in kidney weight at 250 mg/kg, ip administered as single dose and measured after 15 days (reference value: 0.3 g)", "assay_type": "organism-based", "settings": "in vivo, 360 h, time 15 day", "method_in_brief": "as §1"}, "[10]": {"assay": "Antitumour activity against mouse wild type MCA-205 cells implanted in C57BL/6 mouse assessed as tumor size by measuring cell killing at 5 mg/kg, IT administered starting from day 7 post inoculation and thrice a week for 2 weeks", "assay_type": "functional", "method_in_brief": "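Female C57BL/6 mice (6 weeks old) given subcutaneous MCA205 WT fibrosarcoma in the right flank. From day 7 after inoculation, 5 mg/kg given intratumorally three times per week for two weeks; untreated controls. Tumour area recorded every 3–4 days until ethical endpoints, then tumour size at killing. Groups compared by one-way ANOVA.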"}}}
{"smiles": "COc1ccc(-c2cc(=O)c3c(O)cc(OP(=O)([O-])[O-])c(-c4cc(-c5cc(=O)c6c(O)cc(OP(=O)([O-])[O-])cc6o5)ccc4OC)c3o2)cc1.[Na+].[Na+].[Na+].[Na+]", "values": [{"measurement": "Activity", "setting": "[1]", "value": 1, "unit": "g"}, {"measurement": "microsomal CLint", "setting": "[2]", "value": 8, "unit": "µL/min/mg"}, {"measurement": "fraction unbound at 2 µM", "setting": "[3]", "value": 0.017}, {"measurement": "Activity", "setting": "[4]", "value": 35, "unit": "%"}, {"measurement": "inhibition", "setting": "[5]", "value": 87.2, "unit": "%"}, {"measurement": "Cmax", "setting": "[6]", "value": 323, "unit": "ng/mL"}, {"measurement": "CL/F", "setting": "[7]", "value": 154, "unit": "mL/min/kg"}, {"measurement": "clearance", "setting": "[8]", "value": 133, "unit": "mL/min/kg"}, {"measurement": "Activity", "setting": "[9]", "value": 0.1, "unit": "g"}, {"measurement": "Activity", "setting": "[10]", "value": 50, "unit": "%"}]}
